Reference: ChEMBL document CHEMBL2040758, “Synthesis and antitumor activity of novel quinazoline derivatives containing thiosemicarbazide moiety” (Eur J Med Chem, 2012)

Columns and labels:
Assay type in all cases: functional, cell-based
KB = assay: Cytotoxicity against human KB cells after 72 hrs by MTT assay
In short: (§1)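 Log-phase cells: KB, CNE2, MGC-803 and GLC-82 grown in RPMI 1640 + 10% fetal calf serum; MCF-7 in DMEM + 10% fetal calf serum. Seeded at 1.5×10⁴ cells/mL (KB), 2.0×10⁴ (CNE2, MGC-803, GLC-82) or 2.5×10⁴ (MCF-7), 37 °C, 5% CO₂, 24 h. Compound exposure 72 h, 37 °C. MTT (5 mg/mL saline stock) 3 h. A570, reference 655 nm. IC₅₀ versus untreated control, ≥3 experiments.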

MGC-803 = assay: Cytotoxicity against human MGC803 cells after 72 hrs by MTT assay; conditions: MGC-803, 72 h; in short: as §1
MCF7 = assay: Cytotoxicity against human MCF7 cells after 72 hrs by MTT assay; conditions: MCF7, 72 h; in short: as §1
[1] = Cytotoxicity against human GLC82 cells after 72 hrs by MTT assay; conditions: GLC82, 72 h; in short: as §1
[2] = Cytotoxicity against human CNE2 cells after 72 hrs by MTT assay; conditions: CNE-2, 72 h; in short: as §1

| SMILES | IC50 (KB) [µM] | IC50 (MGC-803) [µM] | IC50 (MCF7) [µM] | IC50 [1] [µM] | IC50 [2] [µM] |
| --- | --- | --- | --- | --- | --- |
| COc1cc2ncnc(NNC(=S)NC(=O)c3ccc(Cl)cc3)c2cc1OC | 4.59 | 3.71 | 8.94 | 9.62 | 7.53 |
| COc1cc2ncnc(NNC(=S)NC(=O)c3ccccc3OC)c2cc1OC | 3.85 | 1.59 | 8.8 | 16 | 8.41 |
| COc1cc2ncnc(NNC(=S)NC(=O)c3ccccc3C)c2cc1OC | 11.4 | 11.1 | 19.3 | 21.5 | 10.5 |
| COc1cc2ncnc(NNC(=S)NC(=O)c3ccc(C)cc3)c2cc1OC | 24.2 | 19.7 | 22.3 | 29.9 | 33.3 |
| O=C(NC(=S)NNc1ncnc2ccccc12)c1ccccc1 | 2.33 | 6.99 | 5.96 | 8.37 | 1.49 |
| O=C(NC(=S)NNc1ncnc2ccccc12)c1ccccc1Cl | 7.71 | 9.14 | 10.5 | 10.8 | 6.09 |
| O=C(NC(=S)NNc1ncnc2ccccc12)c1cccc(Cl)c1 | 4.74 | 4.54 | 3.54 | 3.24 | 2.92 |
| O=C(NC(=S)NNc1ncnc2ccccc12)c1ccc(Cl)cc1 | 3.94 | 1.86 | 5.96 | 6.68 | 1.53 |
| O=C(NC(=S)NNc1ncnc2ccccc12)c1ccccc1F | 2.51 | 5.01 | 5.02 | 6.46 | 4.61 |
| O=C(NC(=S)NNc1ncnc2ccccc12)c1ccc(F)cc1 | 1.87 | 3.6 | 4.59 | 6.07 | 2.84 |
| O=C(NC(=S)NNc1ncnc2ccccc12)c1ccc(C(F)(F)F)cc1 | 7.92 | 10.6 | 8.05 | 12.2 | 22.5 |
| COc1ccccc1C(=O)NC(=S)NNc1ncnc2ccccc12 | > 50 | 14.3 | 8.7 | 9.5 | 15.7 |
| Cc1ccccc1C(=O)NC(=S)NNc1ncnc2ccccc12 | 2.77 | 4.24 | 16.5 | 13.2 | 5.46 |
| Cc1ccc(C(=O)NC(=S)NNc2ncnc3ccccc23)cc1 | 10.1 | 3.76 | 7.82 | 11.2 | 17.2 |
| COc1cc2ncnc(NNC(=S)NC(=O)c3ccccc3)c2cc1OC | 3.77 | 3.05 | 6.99 | 6.55 | 8.18 |
| COc1cc2ncnc(NNC(=S)NC(=O)c3ccccc3Cl)c2cc1OC | 3.56 | 6.44 | 23.1 | 10 | 9.67 |
| COc1cc2ncnc(NNC(=S)NC(=O)c3cccc(Cl)c3)c2cc1OC | 4.83 | 4.06 | 11.5 | 8.37 | 7.46 |
| COc1cc2ncnc(NNC(=S)NC(=O)c3ccccc3F)c2cc1OC | 4.07 | 2.39 | 8.5 | 8.64 | 12.7 |
| COc1cc2ncnc(NNC(=S)NC(=O)c3ccc(F)cc3)c2cc1OC | 4.53 | 8.3 | 25.8 | 15.3 | 16.1 |
| COc1cc2ncnc(NNC(=S)NC(=O)c3ccc(C(F)(F)F)cc3)c2cc1OC | 8.84 | 9.28 | 16.8 | 16.5 | 16.5 |
| O=c1[nH]cc(F)c(=O)[nH]1 [FLUOROURACIL] | 8.28 | 18.5 | 14.2 | 17.4 | 15.1 |
